Values after ≈ are worked out from the molar mass of the structure shown.
Experiments:
Format in all cases: functional
[1] = system: Enterococcus faecalis; assay: Antibacterial activity against Enterococcus faecalis 14-2 after 18 to 24 hrs
Method in brief: (§1)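 MIC by standard NCCLS reference procedure (M100-S11); lowest concentration of compound inhibiting visible bacterial growth after incubation at 35 °C for 18–24 h, read as complete inhibition of growth. Ciprofloxacin, levofloxacin and moxifloxacin run alongside as reference agents.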

[2] = system: Enterococcus faecium; assay: Antibacterial activity against Enterococcus faecium 14-1 after 18 to 24 hrs; method in brief: as §1
[3] = system: Enterococcus faecium; assay: Antibacterial activity against Enterococcus faecium 14-2 after 18 to 24 hrs; method in brief: as §1
[4] = system: Enterococcus faecium; assay: Antibacterial activity against Enterococcus faecium 14-5 after 18 to 24 hrs; method in brief: as §1
[5] = system: Enterococcus faecium; assay: Antibacterial activity against Enterococcus faecium 14-6 after 18 to 24 hrs; method in brief: as §1
[6] = system: Mycobacterium tuberculosis; assay: Antimycobacterial activity against Mycobacterium tuberculosis H37Rv ATCC 27294 by alamar blue assay
Method in brief: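 Microplate Alamar Blue Assay; MIC is the lowest concentration giving ≥90% reduction in fluorescence relative to the mean of replicate bacterium-only controls. MDR strain 6133 is resistant to isoniazid and rifampicin.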

[7] = system: Escherichia coli; assay: Antibacterial activity against Escherichia coli ATCC 25922 after 18 to 24 hrs; method in brief: as §1
[8] = system: Escherichia coli; assay: Antibacterial activity against ESBL-positive Escherichia coli 14-1 after 18 to 24 hrs; method in brief: as §1
[9] = system: Escherichia coli; assay: Antibacterial activity against ESBL-positive Escherichia coli 14-2 after 18 to 24 hrs; method in brief: as §1
[10] = system: Escherichia coli; assay: Antibacterial activity against Escherichia coli 14-1 after 18 to 24 hrs; method in brief: as §1
[11] = system: Escherichia coli; assay: Antibacterial activity against Escherichia coli 14-2 after 18 to 24 hrs; method in brief: as §1
[12] = system: Klebsiella pneumoniae; assay: Antibacterial activity against ESBL-positive Klebsiella pneumoniae 14-17 after 18 to 24 hrs; method in brief: as §1
[13] = system: Klebsiella pneumoniae; assay: Antibacterial activity against ESBL-positive Klebsiella pneumoniae 14-18 after 18 to 24 hrs; method in brief: as §1
[14] = system: Klebsiella pneumoniae; assay: Antibacterial activity against ESBL-positive Klebsiella pneumoniae 14-19 after 18 to 24 hrs; method in brief: as §1
[15] = system: Klebsiella pneumoniae; assay: Antibacterial activity against Klebsiella pneumoniae 14-1 after 18 to 24 hrs; method in brief: as §1
[16] = system: Klebsiella pneumoniae; assay: Antibacterial activity against Klebsiella pneumoniae 14-2 after 18 to 24 hrs; method in brief: as §1
[17] = system: Klebsiella pneumoniae; assay: Antibacterial activity against Klebsiella pneumoniae 14-3 after 18 to 24 hrs; method in brief: as §1
[18] = system: Klebsiella pneumoniae; assay: Antibacterial activity against Klebsiella pneumoniae 14-4 after 18 to 24 hrs; method in brief: as §1
[19] = system: Pseudomonas aeruginosa; assay: Antibacterial activity against Pseudomonas aeruginosa ATCC 27853 after 18 to 24 hrs; method in brief: as §1
[20] = system: Pseudomonas aeruginosa; assay: Antibacterial activity against Pseudomonas aeruginosa 14-9 after 18 to 24 hrs; method in brief: as §1
[21] = system: Pseudomonas aeruginosa; assay: Antibacterial activity against Pseudomonas aeruginosa 14-14 after 18 to 24 hrs; method in brief: as §1
[22] = system: Pseudomonas aeruginosa; assay: Antibacterial activity against Pseudomonas aeruginosa 14-15 after 18 to 24 hrs; method in brief: as §1
[23] = system: Pseudomonas aeruginosa; assay: Antibacterial activity against Pseudomonas aeruginosa 14-16 after 18 to 24 hrs; method in brief: as §1
[24] = system: Pseudomonas aeruginosa; assay: Antibacterial activity against Pseudomonas aeruginosa 14-19 after 18 to 24 hrs; method in brief: as §1
[25] = system: Staphylococcus aureus; assay: Antibacterial activity against Staphylococcus aureus CMCC 26003 after 18 to 24 hrs; method in brief: as §1
[26] = system: Staphylococcus aureus; assay: Antibacterial activity against methicillin-sensitive Staphylococcus aureus 14-1 after 18 to 24 hrs; method in brief: as §1
[27] = system: Staphylococcus aureus; assay: Antibacterial activity against methicillin-sensitive Staphylococcus aureus 14-2 after 18 to 24 hrs; method in brief: as §1
[28] = system: Staphylococcus aureus; assay: Antibacterial activity against methicillin-sensitive Staphylococcus aureus 14-3 after 18 to 24 hrs; method in brief: as §1
[29] = system: Staphylococcus aureus; assay: Antibacterial activity against methicillin-sensitive Staphylococcus aureus 14-4 after 18 to 24 hrs; method in brief: as §1
[30] = system: Staphylococcus aureus; assay: Antibacterial activity against methicillin-resistant Staphylococcus aureus 14-4 after 18 to 24 hrs
[31] = system: Staphylococcus aureus; assay: Antibacterial activity against methicillin-resistant Staphylococcus aureus 14-5 after 18 to 24 hrs
[32] = system: Staphylococcus epidermidis; assay: Antibacterial activity against methicillin-sensitive Staphylococcus epidermidis 14-2 after 18 to 24 hrs; method in brief: as §1
[33] = system: Staphylococcus epidermidis; assay: Antibacterial activity against methicillin-resistant Staphylococcus epidermidis 14-21 after 18 to 24 hrs
[34] = system: Staphylococcus epidermidis; assay: Antibacterial activity against methicillin-resistant Staphylococcus epidermidis 14-22 after 18 to 24 hrs
[35] = system: Staphylococcus epidermidis; assay: Antibacterial activity against methicillin-resistant Staphylococcus epidermidis 14-37 after 18 to 24 hrs
[36] = system: Staphylococcus epidermidis; assay: Antibacterial activity against methicillin-resistant Staphylococcus epidermidis 14-39 after 18 to 24 hrs
[37] = system: Streptococcus pneumoniae; assay: Antibacterial activity against Streptococcus pneumoniae ATCC 19615 after 18 to 24 hrs; method in brief: as §1
[38] = system: Enterococcus faecalis; assay: Antibacterial activity against Enterococcus faecalis 14-1 after 18 to 24 hrs; method in brief: as §1

SMILES	MIC [1]	MIC [2]	MIC [3]	MIC [4]	MIC [5]	MIC90 [6]	MIC [7]	MIC [8]	MIC [9]	MIC [10]	MIC [11]	MIC [12]	MIC [13]	MIC [14]	MIC [15]	MIC [16]	MIC [17]	MIC [18]	MIC [19]	MIC [20]	other results
COc1ccc(CO/N=C2\CN(c3nc4c(cc3F)c(=O)c(C(=O)O)cn4[C@@H]3C[C@@H]3F)CC2CN)cc1 (some centres undefined)	< 0.008 µg/mL	2 µg/mL (≈ 3.89 µM)	2 µg/mL (≈ 3.89 µM)	8 µg/mL (≈ 15.6 µM)	8 µg/mL (≈ 15.6 µM)	0.353 µg/mL (≈ 0.687 µM)	< 0.008 µg/mL	< 0.008 µg/mL	64 µg/mL (≈ 125 µM)	32 µg/mL (≈ 62.3 µM)	32 µg/mL (≈ 62.3 µM)	8 µg/mL (≈ 15.6 µM)	8 µg/mL (≈ 15.6 µM)	128 µg/mL (≈ 249 µM)	128 µg/mL (≈ 249 µM)	128 µg/mL (≈ 249 µM)	128 µg/mL (≈ 249 µM)	128 µg/mL (≈ 249 µM)	4 µg/mL (≈ 7.79 µM)	8 µg/mL (≈ 15.6 µM)	MIC [21]: 8 µg/mL (≈ 15.6 µM); MIC [22]: 16 µg/mL (≈ 31.2 µM); MIC [23]: 8 µg/mL (≈ 15.6 µM); MIC [24]: 16 µg/mL (≈ 31.2 µM); MIC [25]: < 0.008 µg/mL; MIC [26]: 2 µg/mL (≈ 3.89 µM); MIC [27]: < 0.008 µg/mL; MIC [28]: 0.015 µg/mL (≈ 0.0292 µM); MIC [29]: 0.03 µg/mL (≈ 0.0584 µM); MIC [30]: 16 µg/mL (≈ 31.2 µM); MIC [31]: 8 µg/mL (≈ 15.6 µM); MIC [32]: 32 µg/mL (≈ 62.3 µM); MIC [33]: 4 µg/mL (≈ 7.79 µM); MIC [34]: 4 µg/mL (≈ 7.79 µM); MIC [35]: 16 µg/mL (≈ 31.2 µM); MIC [36]: 8 µg/mL (≈ 15.6 µM); MIC [37]: 0.015 µg/mL (≈ 0.0292 µM); MIC [38]: 32 µg/mL (≈ 62.3 µM)
NCC1CN(c2nc3c(cc2F)c(=O)c(C(=O)O)cn3[C@@H]2C[C@@H]2F)C/C1=N\OCc1ccc([N+](=O)[O-])cc1 (some centres undefined)	0.25 µg/mL (≈ 0.473 µM)	4 µg/mL (≈ 7.57 µM)	4 µg/mL (≈ 7.57 µM)	8 µg/mL (≈ 15.1 µM)	4 µg/mL (≈ 7.57 µM)	0.467 µg/mL (≈ 0.884 µM)	0.25 µg/mL (≈ 0.473 µM)	4 µg/mL (≈ 7.57 µM)	> 128 µg/mL	128 µg/mL (≈ 242 µM)	128 µg/mL (≈ 242 µM)	8 µg/mL (≈ 15.1 µM)	16 µg/mL (≈ 30.3 µM)	128 µg/mL (≈ 242 µM)	128 µg/mL (≈ 242 µM)	128 µg/mL (≈ 242 µM)	128 µg/mL (≈ 242 µM)	128 µg/mL (≈ 242 µM)	4 µg/mL (≈ 7.57 µM)	4 µg/mL (≈ 7.57 µM)	MIC [21]: 16 µg/mL (≈ 30.3 µM); MIC [22]: 16 µg/mL (≈ 30.3 µM); MIC [23]: 16 µg/mL (≈ 30.3 µM); MIC [24]: 16 µg/mL (≈ 30.3 µM); MIC [25]: 0.015 µg/mL (≈ 0.0284 µM); MIC [26]: 4 µg/mL (≈ 7.57 µM); MIC [27]: 0.06 µg/mL (≈ 0.114 µM); MIC [28]: 0.03 µg/mL (≈ 0.0568 µM); MIC [29]: 0.125 µg/mL (≈ 0.237 µM); MIC [30]: 128 µg/mL (≈ 242 µM); MIC [31]: 4 µg/mL (≈ 7.57 µM); MIC [32]: 128 µg/mL (≈ 242 µM); MIC [33]: 16 µg/mL (≈ 30.3 µM); MIC [34]: 8 µg/mL (≈ 15.1 µM); MIC [35]: 4 µg/mL (≈ 7.57 µM); MIC [36]: 8 µg/mL (≈ 15.1 µM); MIC [37]: 0.015 µg/mL (≈ 0.0284 µM); MIC [38]: 64 µg/mL (≈ 121 µM)
COc1cccc(CO/N=C2\CN(c3nc4c(cc3F)c(=O)c(C(=O)O)cn4[C@@H]3C[C@@H]3F)CC2CN)c1OC (some centres undefined)	0.015 µg/mL (≈ 0.0276 µM)	1 µg/mL (≈ 1.84 µM)	1 µg/mL (≈ 1.84 µM)	4 µg/mL (≈ 7.36 µM)	16 µg/mL (≈ 29.4 µM)	0.376 µg/mL (≈ 0.692 µM)	0.03 µg/mL (≈ 0.0552 µM)	32 µg/mL (≈ 58.9 µM)	128 µg/mL (≈ 235 µM)	2 µg/mL (≈ 3.68 µM)	128 µg/mL (≈ 235 µM)	128 µg/mL (≈ 235 µM)	16 µg/mL (≈ 29.4 µM)	128 µg/mL (≈ 235 µM)	128 µg/mL (≈ 235 µM)	128 µg/mL (≈ 235 µM)	64 µg/mL (≈ 118 µM)	128 µg/mL (≈ 235 µM)	2 µg/mL (≈ 3.68 µM)	8 µg/mL (≈ 14.7 µM)	MIC [21]: 16 µg/mL (≈ 29.4 µM); MIC [22]: 16 µg/mL (≈ 29.4 µM); MIC [23]: 16 µg/mL (≈ 29.4 µM); MIC [24]: 16 µg/mL (≈ 29.4 µM); MIC [25]: < 0.008 µg/mL; MIC [26]: 4 µg/mL (≈ 7.36 µM); MIC [27]: < 0.008 µg/mL; MIC [28]: < 0.008 µg/mL; MIC [29]: 0.015 µg/mL (≈ 0.0276 µM); MIC [30]: 16 µg/mL (≈ 29.4 µM); MIC [31]: 2 µg/mL (≈ 3.68 µM); MIC [32]: 32 µg/mL (≈ 58.9 µM); MIC [33]: 2 µg/mL (≈ 3.68 µM); MIC [34]: 1 µg/mL (≈ 1.84 µM); MIC [35]: 16 µg/mL (≈ 29.4 µM); MIC [36]: 16 µg/mL (≈ 29.4 µM); MIC [37]: 0.03 µg/mL (≈ 0.0552 µM); MIC [38]: 64 µg/mL (≈ 118 µM)

Reference: ChEMBL document CHEMBL3632558, “Synthesis, antimycobacterial and antibacterial activity of l-[(1R,2S)-2-fluorocyclopropyl]naphthyridone derivatives containing an oxime-functionalized pyrrolidine moiety” (2015)
